For two compounds, IC50 results are on record in BindingDB's records for doi:10.1016/j.bmcl.2010.09.046 (Human Biomolecular Research Institute, 2010).

Experiment [1] concerns the target T1, Bcl-2-related protein A1 (Homo sapiens, UniProt Q16548).
T1 sequence (Q16548 whole entry): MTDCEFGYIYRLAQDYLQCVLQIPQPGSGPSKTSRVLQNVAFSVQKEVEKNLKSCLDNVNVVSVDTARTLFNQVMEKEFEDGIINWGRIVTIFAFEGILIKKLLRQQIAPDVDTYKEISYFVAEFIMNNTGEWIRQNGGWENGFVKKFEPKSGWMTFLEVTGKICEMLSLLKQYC
The experiment is described as follows: Inhibition of N-terminal FITC BH3 peptide binding to GST-tagged Bfl1 by fluorescence polarization assay. The gist of the method: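 Then FITC-Bid BH3 peptide (5.6 nM working solution) was added and incubated 4 h at room temperature. Ten concentrations in 10% DMSO. Fluorescence polarization read at ex 485/em 530 nm. IC50 from sigmoidal dose-response non-linear regression.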

In experiment [2] the target is T1, Bcl-2-related protein A1. Description: Inhibition of N-terminal FITC BH3 peptide binding to GST-tagged Bfl1 by time resolved-FRET assay. The method in brief:
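10-point 2-fold dilution series in 10% final DMSO, in duplicate wells. FITC-Bid (5.6 nM) plus Tb-antibody (2.5 nM) was then added and incubated 4 h at room temperature. TR-FRET read at ex 340 nm, signal taken as the 520/490 nm emission ratio.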

With `CN1CCN(c2cc(O)n(-c3ccc(Cl)c(Cl)c3)c2O)CC1` [1-(3,4-dichlorophenyl)-3-(4-methylpiperazin-1-yl)pyrrolidine-2,5-dione], the IC50 in experiment [1] and in experiment [2] was above 10 µM throughout.

`Oc1c(Cl)c(N=Cc2ccccc2)c(O)n1-c1ccc(Cl)c(Cl)c1` [MLS-0067125.0001]: the half-inhibitory concentration (IC50) in experiment [1] and in experiment [2] was above 50 µM each time.
